Measurements from ChEMBL document CHEMBL1154095, “Separation of alpha-glucosidase-inhibitory and liver X receptor-antagonistic activities of phenethylphenyl phthalimide analogs and generation of LXRalpha-selective antagonists” (Bioorg Med Chem, 2009).
Active and inactive are the calls of the source. No cut-off for these calls is given here.

Key:
[1] = Inhibition of Saccharomyces sp. alpha-glucosidase assessed as p-nitrophenol release
How it was run: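 Yeast alpha-glucosidase at 0.2 mU/mL in 10 mM phosphate buffer pH 7.0 was preincubated with compound (1% v/v DMSO final) for 10 min at 37 °C. pNPG substrate (final 0.2 mM) was then added and incubated 10 min at 37 °C. The reaction was basified with Na2CO3, and released p-nitrophenol was read at A405. Triplicates, repeated at least twice, normalized averages, IC50.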

[2] = biological target: T1, Oxysterols receptor LXR-beta (Homo sapiens, UniProt P55055); test: Antagonist activity at human LXRbeta expressed in HEK293 cells assessed as inhibition of beta-galactosidase activity by luciferase reporter gene assay; assay type: functional, cell-based
T1 sequence (P55055 whole entry): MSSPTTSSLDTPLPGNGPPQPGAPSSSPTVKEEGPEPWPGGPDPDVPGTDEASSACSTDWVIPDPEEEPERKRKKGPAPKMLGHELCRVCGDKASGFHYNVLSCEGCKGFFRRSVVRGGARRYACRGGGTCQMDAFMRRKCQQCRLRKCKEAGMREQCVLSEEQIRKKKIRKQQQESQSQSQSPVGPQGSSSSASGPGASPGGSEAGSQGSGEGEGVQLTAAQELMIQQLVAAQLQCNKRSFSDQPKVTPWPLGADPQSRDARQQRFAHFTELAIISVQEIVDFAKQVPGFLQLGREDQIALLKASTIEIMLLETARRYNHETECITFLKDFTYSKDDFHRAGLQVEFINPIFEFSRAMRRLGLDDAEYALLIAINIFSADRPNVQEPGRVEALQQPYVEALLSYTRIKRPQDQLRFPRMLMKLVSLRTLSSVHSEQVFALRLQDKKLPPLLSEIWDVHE

[3] = biological target: T2, Oxysterols receptor LXR-alpha (Homo sapiens, UniProt Q13133); test: Antagonist activity at human LXRalpha expressed in HEK293 cells assessed as inhibition of beta-galactosidase activity by luciferase reporter gene assay; assay type: functional, cell-based
T2 sequence (Q13133 whole entry): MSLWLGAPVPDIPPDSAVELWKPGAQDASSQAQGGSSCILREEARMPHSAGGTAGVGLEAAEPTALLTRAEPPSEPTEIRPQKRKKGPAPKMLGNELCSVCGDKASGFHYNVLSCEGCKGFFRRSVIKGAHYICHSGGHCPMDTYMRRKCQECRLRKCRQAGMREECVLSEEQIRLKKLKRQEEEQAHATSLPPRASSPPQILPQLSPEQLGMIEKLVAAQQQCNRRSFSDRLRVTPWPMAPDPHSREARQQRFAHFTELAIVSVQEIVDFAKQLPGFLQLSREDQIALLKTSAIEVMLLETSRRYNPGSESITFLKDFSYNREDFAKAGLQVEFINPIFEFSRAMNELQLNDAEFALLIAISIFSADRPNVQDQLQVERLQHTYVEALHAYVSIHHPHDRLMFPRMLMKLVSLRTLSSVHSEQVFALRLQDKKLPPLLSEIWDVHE

[4] = biological target: Liver X receptor (LXR alpha AND LXR beta) (Homo sapiens) (UniProt Q13133+P55055); test: Selectivity ratio of IC50 for human LXRbeta over IC50 for human LXRalpha; assay type: protein assay
Saccharomyces sp. = test: Inhibition of Saccharomyces sp. alpha-glucosidase by non-competitive Lineweaver-Burke analysis

IC50 [1] [µM]	IC50 [2] [µM]	IC50 [3] [µM]	Selectivity ratio [4]	Activity (Saccharomyces sp.)	Selectivity Index [4]	Structure (SMILES)
90	> 30	> 30	–	–	–	O=C1c2ccccc2C(=O)N1c1ccc(/C=C/c2ccccc2)cc1
40	14	> 20	–	–	–	COc1ccc(/C=C/c2ccc(N3C(=O)c4c(Cl)c(Cl)c(Cl)c(Cl)c4C3=O)cc2)cc1OC
> 100	4.3	4.8	–	–	–	COc1ccc(CCc2ccc(N3C(=O)c4ccccc4C3=O)cc2)cc1OC
20	17	15	–	–	–	O=C1c2c(Cl)c(Cl)c(Cl)c(Cl)c2C(=O)N1c1ccccc1CCc1ccc(O)c(O)c1
> 100	–	–	–	–	–	COc1ccc(CCc2ccccc2N2C(=O)c3ccccc3C2=O)cc1OC
49	> 30	5.5	–	–	–	COc1ccc(CCc2cccc(N3C(=O)c4c(Cl)c(Cl)c(Cl)c(Cl)c4C3=O)c2)cc1
21	> 30	3.9	–	–	–	O=C1c2c(Cl)c(Cl)c(Cl)c(Cl)c2C(=O)N1c1ccc(CCc2cccc(O)c2)cc1
27	> 30	> 30	–	–	–	COc1ccc(/C=C/c2cccc(N3C(=O)c4c(Cl)c(Cl)c(Cl)c(Cl)c4C3=O)c2)cc1OC
> 100	> 3	> 3	–	–	–	O=C1c2c(Cl)c(Cl)c(Cl)c(Cl)c2C(=O)N1c1ccccc1CCc1ccccc1
> 100	–	–	–	–	–	O=C1c2ccccc2C(=O)N1c1ccc(CCc2ccccc2)cc1
–	–	–	11	–	–	c1cc2cc(c1)Oc1ccc(cc1)CCc1ccccc1-c1ccc(cc1)CC2
38	7.6	6.1	–	–	–	O=C1c2ccccc2C(=O)N1c1cccc(CCc2ccc(O)c(O)c2)c1
> 100	–	–	–	–	–	O=C1c2ccccc2C(=O)N1c1cccc(CCc2ccccc2)c1
23	> 30	> 30	–	–	–	O=C1c2c(Cl)c(Cl)c(Cl)c(Cl)c2C(=O)N1c1ccc(CCc2ccc(O)cc2)cc1
> 100	> 1	1.6	–	–	–	O=C1c2ccccc2C(=O)N1c1ccc(/C=C/c2ccc(O)c(O)c2)cc1
> 100	> 30	2.9	–	–	–	O=C1c2ccccc2C(=O)N1c1ccc(CCc2ccc(O)cc2)cc1
21	> 30	> 30	–	–	–	O=C1c2c(Cl)c(Cl)c(Cl)c(Cl)c2C(=O)N1c1ccc(/C=C/c2ccccc2)cc1
> 100	3.5	2.4	–	–	–	COc1cccc(CCc2ccc(N3C(=O)c4ccccc4C3=O)cc2)c1
18	> 30	> 30	–	Active	–	COc1ccc(CCc2ccc(N3C(=O)c4c(Cl)c(Cl)c(Cl)c(Cl)c4C3=O)cc2)cc1OC
23	21	6.3	–	–	–	O=C1c2c(Cl)c(Cl)c(Cl)c(Cl)c2C(=O)N1c1cccc(CCc2ccc(O)c(O)c2)c1

IC50 [1] [µM]	IC50 [2] [µM]	IC50 [3] [µM]	Selectivity ratio [4]	Activity (Saccharomyces sp.)	Selectivity Index [4]	Structure (SMILES)
> 100	> 30	0.2	–	–	> 150	COc1ccc(CCc2ccc(N3C(=O)c4ccccc4C3=O)cc2)cc1
> 100	> 30	9.8	–	–	–	O=C1c2ccccc2C(=O)N1c1ccccc1CCc1ccc(O)c(O)c1
> 100	7.7	6.1	–	–	–	COc1ccc(CCc2ccccc2N2C(=O)c3c(Cl)c(Cl)c(Cl)c(Cl)c3C2=O)cc1OC
17	> 30	> 30	–	–	–	O=C1c2c(Cl)c(Cl)c(Cl)c(Cl)c2C(=O)N1c1ccc(CCc2ccccc2)cc1
> 100	> 30	3.7	–	–	–	O=C1c2c(Cl)c(Cl)c(Cl)c(Cl)c2C(=O)N1c1cccc(CCc2ccc(O)cc2)c1
> 100	> 3	1.7	–	–	–	O=C1c2ccccc2C(=O)N1c1ccc(CCc2ccc(O)c(O)c2)cc1
> 100	> 30	7.5	–	–	–	O=C1c2ccccc2C(=O)N1c1ccc(CCc2cccc(O)c2)cc1
31	> 30	> 30	–	–	–	O=C1c2c(Cl)c(Cl)c(Cl)c(Cl)c2C(=O)N1c1cccc(/C=C/c2ccccc2)c1
> 100	> 30	5.1	–	–	–	O=C1c2c(Cl)c(Cl)c(Cl)c(Cl)c2C(=O)N1c1ccc(CCc2ccc(O)c(O)c2)cc1
> 100	> 30	> 30	–	–	–	O=C1c2c(Cl)c(Cl)c(Cl)c(Cl)c2C(=O)N1c1cccc(CCc2ccccc2)c1
> 100	> 30	2.7	–	–	–	O=C1c2c(Cl)c(Cl)c(Cl)c(Cl)c2C(=O)N1c1ccc(/C=C/c2ccc(O)c(O)c2)cc1
> 100	> 30	> 30	–	–	–	COc1ccc(CCc2cccc(N3C(=O)c4ccccc4C3=O)c2)cc1OC
13	> 30	6.6	–	–	–	O=C1c2c(Cl)c(Cl)c(Cl)c(Cl)c2C(=O)N1c1cccc(/C=C/c2ccc(O)c(O)c2)c1
69	> 30	4.2	–	–	–	COc1cccc(CCc2cccc(N3C(=O)c4c(Cl)c(Cl)c(Cl)c(Cl)c4C3=O)c2)c1
> 100	> 30	8.8	–	–	–	COc1ccc(CCc2ccc(N3C(=O)c4c(Cl)c(Cl)c(Cl)c(Cl)c4C3=O)cc2)cc1
83	> 30	> 30	–	–	–	COc1ccc(CCc2cccc(N3C(=O)c4c(Cl)c(Cl)c(Cl)c(Cl)c4C3=O)c2)cc1OC
16.2	–	–	–	–	–	O=C1c2ccccc2C(=O)N1c1ccccc1CCc1ccccc1
> 100	> 30	3.8	–	–	–	COc1ccc(/C=C/c2ccc(N3C(=O)c4ccccc4C3=O)cc2)cc1OC
50	> 30	2.6	–	–	–	O=C1c2c(Cl)c(Cl)c(Cl)c(Cl)c2C(=O)N1c1cccc(CCc2cccc(O)c2)c1
65	> 30	6.9	–	–	–	COc1cccc(CCc2ccc(N3C(=O)c4c(Cl)c(Cl)c(Cl)c(Cl)c4C3=O)cc2)c1
